Results on one compound are retold here after ChEMBL document CHEMBL4359902, “Development of novel chromeno[4,3-c]pyrazol-4(2H)-one derivates bearing sulfonylpiperazine as antitumor inhibitors targeting PI3Kα” (Eur J Med Chem, 2019).

pIC50: −log10 of the molar value.

For assay [1], the system named is HCT-116. The assay can be described thus: Antiproliferative activity against human HCT116 cells assessed as reduction in cell viability after 48 hrs by MTT assay. As to conditions: HCT-116, 48 h. The assay is classed as functional, cell-based.
The next assay concerns Huh-7. The assay can be described thus: Antiproliferative activity against human HuH7 cells assessed as reduction in cell viability after 48 hrs by MTT assay. In kind it is functional, cell-based. Conditions: Huh-7, 48 h. For orientation: Tetrazolium dyes change colour on reduction, which living cells bring about.
A further assay has as its system HL-60. Nature of the assay: Antiproliferative activity against human HL60 cells assessed as reduction in cell viability after 48 hrs by MTT assay. The assay is classed as functional, cell-based. Conditions: HL-60, 48 h.
In assay [2] the target is T1, Phosphatidylinositol 4,5-bisphosphate 3-kinase catalytic subunit alpha isoform (Homo sapiens, UniProt P42336). Nature of the assay: Inhibition of PI3Kalpha (unknown origin) using diC8-PI(4,5)P2 as substrate incubated for 3 hrs in presence of ATP by fluorescence polarization assay. The method, boiled down:
(§1)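 Fluorescence polarization competition assay, 10 μL reactions at pH 7: 2.5 mM MgCl₂, 5 mM HEPES, ATP, 10 mM DTT, 50 ng PI3K isoform, diC8-PI(4,5)P2 substrate. After 3 h at room temperature, reactions were chelator-quenched. Phosphoinositide binding protein and fluorophore-labelled tracer were added, then 1 h dark equilibration and polarization read.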
(Polarisation of emitted light reports the rotation of a fluorescent probe.)

In assay [3] the target is Phosphatidylinositol 4,5-bisphosphate 3-kinase catalytic subunit beta isoform (Homo sapiens, UniProt P42338). The assay can be described thus: Inhibition of PI3Kbeta (unknown origin) using diC8-PI(4,5)P2 as substrate incubated for 3 hrs in presence of ATP by fluorescence polarization assay. The method, boiled down: as §1
Phosphatidylinositol 4,5-bisphosphate 3-kinase catalytic subunit beta isoform, sequence (P42338 whole entry, canonical isoform): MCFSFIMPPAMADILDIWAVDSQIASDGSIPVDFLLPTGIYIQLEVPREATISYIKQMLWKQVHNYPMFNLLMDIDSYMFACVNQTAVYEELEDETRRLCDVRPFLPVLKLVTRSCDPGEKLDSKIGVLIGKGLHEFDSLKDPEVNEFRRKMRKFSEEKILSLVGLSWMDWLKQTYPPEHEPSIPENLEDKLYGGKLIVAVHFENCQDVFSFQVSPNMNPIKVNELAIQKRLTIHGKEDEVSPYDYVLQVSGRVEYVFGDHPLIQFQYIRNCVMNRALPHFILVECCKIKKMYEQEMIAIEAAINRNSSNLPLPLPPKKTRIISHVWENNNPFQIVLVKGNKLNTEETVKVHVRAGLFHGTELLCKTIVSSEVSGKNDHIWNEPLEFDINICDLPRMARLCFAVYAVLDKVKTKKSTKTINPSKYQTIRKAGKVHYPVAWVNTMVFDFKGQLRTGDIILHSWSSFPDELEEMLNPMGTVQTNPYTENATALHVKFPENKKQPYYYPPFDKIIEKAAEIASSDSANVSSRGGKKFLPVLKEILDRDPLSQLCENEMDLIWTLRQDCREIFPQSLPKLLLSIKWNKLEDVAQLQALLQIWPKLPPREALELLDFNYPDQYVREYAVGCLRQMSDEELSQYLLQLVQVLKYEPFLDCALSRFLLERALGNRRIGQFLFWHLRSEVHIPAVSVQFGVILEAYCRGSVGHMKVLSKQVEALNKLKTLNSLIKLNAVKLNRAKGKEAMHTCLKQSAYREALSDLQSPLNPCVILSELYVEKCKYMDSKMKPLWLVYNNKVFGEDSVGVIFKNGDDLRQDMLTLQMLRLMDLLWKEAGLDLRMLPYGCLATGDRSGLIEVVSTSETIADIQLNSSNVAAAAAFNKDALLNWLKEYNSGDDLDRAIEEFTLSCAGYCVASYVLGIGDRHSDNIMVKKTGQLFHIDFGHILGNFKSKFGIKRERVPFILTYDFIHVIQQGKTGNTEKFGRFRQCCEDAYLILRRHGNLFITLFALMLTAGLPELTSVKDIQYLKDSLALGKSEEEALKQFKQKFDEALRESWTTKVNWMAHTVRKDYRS
The target of assay [4] is Serine/threonine-protein kinase mTOR (Homo sapiens, UniProt P42345). The assay can be described thus: Inhibition of mTOR (unknown origin).
Assay [5] concerns the target T1, Phosphatidylinositol 4,5-bisphosphate 3-kinase catalytic subunit alpha isoform. The assay can be described thus: Inhibition of PI3K-alpha in human HCT116 cells assessed as decrease in phosphorylated Akt protein expression level measured after 24 hrs by Western blot analysis. The assay is classed as cell-based. The method, boiled down:
(§2)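 HCT-116 cells exposed for 24 h at 0.25, 0.5 and 1 μM, lysed in RIPA buffer, and analysed by SDS-PAGE/PVDF Western blot for p-Akt (Ser473) and p-S6K. β-actin internal control; densitometry mean ± SEM, n = 3.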

Assay [6] has the same target. The assay can be described thus: Inhibition of PI3K-alpha in human HCT116 cells assessed as decrease in phosphorylated S6K protein expression level measured after 24 hrs by Western blot analysis. The assay is classed as cell-based. The procedure, abridged:
as §2
(In general: In western blotting, separated proteins are transferred to a membrane and probed.)

The test system of assay [7] is HCT-116. The assay can be described thus: Cell cycle arrest in human HCT116 cells assessed as accumulation at G2 phase at 0.25 uM measured after 24 hrs by propidium iodide staining based flow cytometry analysis (reference value: 7.86 %). In kind it is functional.
For assay [8], the system named is HCT-116. The assay can be described thus: Cell cycle arrest in human HCT116 cells assessed as accumulation at G1 phase at 0.5 uM measured after 24 hrs by propidium iodide staining based flow cytometry analysis (reference value: 42.01 %). The assay is classed as functional.
The subject of assay [9] is HCT-116. The assay can be described thus: Cell cycle arrest in human HCT116 cells assessed as accumulation at S phase at 0.5 uM measured after 24 hrs by propidium iodide staining based flow cytometry analysis (reference value: 50.12 %). The assay is classed as functional.
For assay [10], the system named is HCT-116. Nature of the assay: Cell cycle arrest in human HCT116 cells assessed as accumulation at G1 phase at 1 uM measured after 24 hrs by propidium iodide staining based flow cytometry analysis (reference value: 42.01 %). The assay is classed as functional.
Assay [11] concerns HCT-116. Nature of the assay: Cell cycle arrest in human HCT116 cells assessed as accumulation at G2 phase at 1 uM measured after 24 hrs by propidium iodide staining based flow cytometry analysis (reference value: 7.86 %). In kind it is functional.
Assay [12] deals with HCT-116. The assay can be described thus: Induction of apoptosis in human HCT116 cells assessed as late apoptotic cells at 0.25 uM measured after 24 hrs by annexin-v-FITC/propidium iodide staining based FACScan flow cytometry analysis (reference value: 9.61 %). In kind it is functional.
The test system of assay [13] is HCT-116. Nature of the assay: Induction of apoptosis in human HCT116 cells assessed as necrotic cells at 0.5 uM measured after 24 hrs by annexin-v-FITC/propidium iodide staining based FACScan flow cytometry analysis (reference value: 1.87 %). The assay is classed as functional.
Assay [14] has as its system HCT-116. The assay can be described thus: Induction of apoptosis in human HCT116 cells assessed as necrotic cells at 1 uM measured after 24 hrs by annexin-v-FITC/propidium iodide staining based FACScan flow cytometry analysis (reference value: 1.87 %). The assay is classed as functional.
Assay [15] has as its system HCT-116. The assay can be described thus: Induction of apoptosis in human HCT116 cells assessed as upregulation of BAX expression measured after 24 hrs by Western blot analysis. The assay is classed as functional, cell-based. The method, boiled down: (§3)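 HCT-116 cells treated at 0.25, 0.5 and 1 μM for 24 h, lysed in RIPA buffer with PMSF. Proteins separated by SDS-PAGE (8% or 10%), transferred to PVDF and probed with primary antibodies and HRP secondaries. β-actin served as internal control; bands quantified as bar graphs.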

Assay [16] relates to HCT-116. The assay can be described thus: Induction of apoptosis in human HCT116 cells assessed as decrease in Bcl-2 protein level measured after 24 hrs by Western blot analysis. In kind it is functional, cell-based. The method, boiled down:
as §3

In assay [17] the test system is HCT-116. Nature of the assay: Induction of apoptosis in human HCT116 cells assessed as increase in cleaved caspase-3 protein level measured after 24 hrs by Western blot analysis. The assay is classed as functional, cell-based. The procedure, abridged:
as §3

For assay [18], the system named is HCT-116. Nature of the assay: Induction of apoptosis in human HCT116 cells assessed as increase in cleaved caspase-9 protein level measured after 24 hrs by Western blot analysis. In kind it is functional, cell-based. The method, boiled down:
as §3

T1 sequence (P42336 whole entry, canonical isoform): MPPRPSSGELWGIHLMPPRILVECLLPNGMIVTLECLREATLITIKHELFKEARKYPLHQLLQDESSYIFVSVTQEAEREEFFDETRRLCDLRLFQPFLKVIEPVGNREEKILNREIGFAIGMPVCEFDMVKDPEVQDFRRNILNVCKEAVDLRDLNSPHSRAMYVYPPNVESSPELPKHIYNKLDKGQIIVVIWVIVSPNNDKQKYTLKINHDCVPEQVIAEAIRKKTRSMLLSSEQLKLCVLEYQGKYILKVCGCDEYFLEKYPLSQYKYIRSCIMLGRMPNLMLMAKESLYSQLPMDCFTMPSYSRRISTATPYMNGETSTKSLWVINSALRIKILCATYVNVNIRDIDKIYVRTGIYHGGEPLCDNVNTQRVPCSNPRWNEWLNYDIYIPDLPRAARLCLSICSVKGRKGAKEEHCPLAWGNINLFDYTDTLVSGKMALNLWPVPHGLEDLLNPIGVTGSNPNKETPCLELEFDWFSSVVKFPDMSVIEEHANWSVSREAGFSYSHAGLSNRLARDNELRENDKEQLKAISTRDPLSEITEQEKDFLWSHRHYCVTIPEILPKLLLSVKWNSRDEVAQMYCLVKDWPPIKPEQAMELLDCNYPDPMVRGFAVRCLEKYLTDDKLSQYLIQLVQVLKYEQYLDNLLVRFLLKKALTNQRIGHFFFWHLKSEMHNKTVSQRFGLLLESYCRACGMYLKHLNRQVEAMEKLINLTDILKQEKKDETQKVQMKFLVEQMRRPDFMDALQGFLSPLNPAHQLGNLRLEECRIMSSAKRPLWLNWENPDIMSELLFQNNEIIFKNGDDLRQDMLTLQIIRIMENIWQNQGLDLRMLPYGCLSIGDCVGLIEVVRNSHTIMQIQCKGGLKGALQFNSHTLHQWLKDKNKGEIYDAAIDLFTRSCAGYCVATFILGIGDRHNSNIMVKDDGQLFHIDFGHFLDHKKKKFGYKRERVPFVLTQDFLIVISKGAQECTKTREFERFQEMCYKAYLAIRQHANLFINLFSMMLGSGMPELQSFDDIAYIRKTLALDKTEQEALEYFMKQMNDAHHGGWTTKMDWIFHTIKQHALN

Usually pIC50 stands for −log10 of the IC50, conventionally taken in molar units. Regarding `O=c1oc2ccccc2c2nn(CN3CCN(S(=O)(=O)c4ccc(Cl)c([N+](=O)[O-])c4)CC3)cc12`, the pIC50 was 7.52 with HCT-116 [1]; 7.05 with Huh-7; 7.22 in the assay on HL-60; 8.05 in assay [2]; 6.92 in assay [3]; 5.03 in assay [4]. For the same compound, the inhibition result in [5] and in assay [6] was “Dose-dependent effect” in each case. The Activity turned out to be 10.73% in the assay on HCT-116 [7]; 50.95% in the assay with HCT-116 [8]; 39.53% in the assay with HCT-116 [9]; 58.13% with HCT-116 [10]; 8.09% in the assay with HCT-116 [11]; 21% with HCT-116 [12]. The Activity was 6.04% in the assay on HCT-116 [13]; 1.04% in the assay with HCT-116 [14]; “Dose-dependent effect” in the assay with HCT-116 [15]; “Dose-dependent effect” in the assay with HCT-116 [16]; “Dose-dependent effect” in the assay with HCT-116 [17]; “Dose-dependent effect” in the assay on HCT-116 [18].
